Assay results: ChEMBL document CHEMBL3616442, “Unconventional Knoevenagel-type indoles: Synthesis and cell-based studies for the identification of pro-apoptotic agents” (Eur J Med Chem, 2015)

Key:
PC-3 = assay: Growth inhibition of human PC3 cells after 48 hrs by sulforhodamine B assay; type: functional; conditions: PC-3, 48 h
ACHN = assay: Growth inhibition of human ACHN cells after 48 hrs by sulforhodamine B assay; type: functional
Outline: (§1)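 NCI 60-cell-line screen. Compounds tested at five 10-fold dilutions from 10^-4 to 10^-8 M. Cells exposed for the last 48 h of a 72 h incubation, growth estimated by sulforhodamine B protein assay. GI50 is the concentration giving 50% growth inhibition. Values beyond the tested range are expressed as greater or lesser than the extreme concentration.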

K562 = assay: Growth inhibition of human K562 cells after 48 hrs by sulforhodamine B assay; type: functional; conditions: K562, 48 h; outline: as §1
DU-145 = assay: Growth inhibition of human DU145 cells after 48 hrs by sulforhodamine B assay; type: functional; conditions: DU-145, 48 h; outline: as §1
MCF7 = assay: Growth inhibition of human MCF7 cells after 48 hrs by sulforhodamine B assay; type: functional; conditions: MCF7, 48 h; outline: as §1
KM12 = assay: Growth inhibition of human KM12 cells after 48 hrs by sulforhodamine B assay; type: functional; conditions: KM12, 48 h; outline: as §1
MDA-MB-468 = assay: Growth inhibition of human MDA-MB-468 cells after 48 hrs by sulforhodamine B assay; type: functional; conditions: MDA-MB-468, 48 h; outline: as §1
SF-268 = assay: Growth inhibition of human SF268 cells after 48 hrs by sulforhodamine B assay; type: functional; conditions: SF-268, 48 h
HL-60(TB) = assay: Growth inhibition of human HL-60(TB) cells after 48 hrs by sulforhodamine B assay; type: functional; conditions: HL-60, 48 h
Outline: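 NCI 60-cell-line screen, HL-60(TB) included. Compound given at five 10-fold dilutions from 10^-4 to 10^-8 M. Cells exposed for the last 48 h of a 72 h incubation. Growth or viability estimated by sulforhodamine B protein assay. GI50 is the concentration giving 50% growth inhibition. Values outside the tested range are reported as greater or less than the highest or lowest concentration.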

[1] = Growth inhibition of human COLO205 cells after 48 hrs by sulforhodamine B assay; type: functional; conditions: COLO 205, 48 h; outline: as §1
U-251 = assay: Growth inhibition of human U251 cells after 48 hrs by sulforhodamine B assay; type: functional; conditions: U-251, 48 h
NCI-H460 = assay: Growth inhibition of human NCI-H460 cells after 48 hrs by sulforhodamine B assay; type: functional; conditions: NCI-H460, 48 h; outline: as §1
[2] = Growth inhibition of human EKVX cells after 48 hrs by sulforhodamine B assay; type: functional; outline: as §1
[3] = Growth inhibition of human HOP92 cells after 48 hrs by sulforhodamine B assay; type: functional; conditions: HOP-92, 48 h; outline: as §1
NCI-H322M = assay: Growth inhibition of human NCI-H322M cells after 48 hrs by sulforhodamine B assay; type: functional; outline: as §1
Malme-3M = assay: Growth inhibition of human MALME-3M cells after 48 hrs by sulforhodamine B assay; type: functional; outline: as §1
SNB-19 = assay: Growth inhibition of human SNB19 cells after 48 hrs by sulforhodamine B assay; type: functional; conditions: SNB-19, 48 h
[4] = Growth inhibition of human LOXIMVI cells after 48 hrs by sulforhodamine B assay; type: functional; conditions: LOX IMVI; outline: as §1
CAKI-1 = assay: Growth inhibition of human CAKI-1 cells after 48 hrs by sulforhodamine B assay; type: functional; conditions: CAKI-1, 48 h; outline: as §1
[5] = Growth inhibition of human BT549 cells after 48 hrs by sulforhodamine B assay; type: functional; conditions: BT-549, 48 h; outline: as §1
UO-31 = assay: Growth inhibition of human UO31 cells after 48 hrs by sulforhodamine B assay; type: functional; conditions: UO-31, 48 h
SK-MEL-28 = assay: Growth inhibition of human SK-MEL-28 cells after 48 hrs by sulforhodamine B assay; type: functional; conditions: SK-MEL-28, 48 h
NCI-H23 = assay: Growth inhibition of human NCI-H23 cells after 48 hrs by sulforhodamine B assay; type: functional; conditions: NCI-H23, 48 h; outline: as §1
NCI-H522 = assay: Growth inhibition of human NCI-H522 cells after 48 hrs by sulforhodamine B assay; type: functional; conditions: NCI-H522, 48 h; outline: as §1
M14 = assay: Growth inhibition of human M14 cells after 48 hrs by sulforhodamine B assay; type: functional; conditions: M14, 48 h; outline: as §1
HCT-116 = assay: Growth inhibition of human HCT116 cells after 48 hrs by sulforhodamine B assay; type: functional; conditions: HCT-116, 48 h; outline: as §1
SK-OV-3 = assay: Growth inhibition of human SKOV3 cells after 48 hrs by sulforhodamine B assay; type: functional; conditions: SK-OV-3, 48 h
[6] = Growth inhibition of human SF295 cells after 48 hrs by sulforhodamine B assay; type: functional; conditions: SF-295, 48 h
SW-620 = assay: Growth inhibition of human SW620 cells after 48 hrs by sulforhodamine B assay; type: functional; conditions: SW-620, 48 h
MDA-MB-231 = assay: Growth inhibition of human MDA-MB-231 cells after 48 hrs by sulforhodamine B assay; type: functional; conditions: MDA-MB-231, 48 h; outline: as §1
T47D = assay: Growth inhibition of human T47D cells after 48 hrs by sulforhodamine B assay; type: functional
[7] = Growth inhibition of human MOLT4 cells after 48 hrs by sulforhodamine B assay; type: functional; conditions: MOLT-4, 48 h; outline: as §1
HT-29 = assay: Growth inhibition of human HT-29 cells after 48 hrs by sulforhodamine B assay; type: functional; conditions: HT-29, 48 h; outline: as §1
HOP-62 = assay: Growth inhibition of human HOP62 cells after 48 hrs by sulforhodamine B assay; type: functional; conditions: HOP-62, 48 h; outline: as §1
MDA-MB-435 = assay: Growth inhibition of human MDA-MB-435 cells after 48 hrs by sulforhodamine B assay; type: functional; conditions: MDA-MB-435, 48 h; outline: as §1
SN12C = assay: Growth inhibition of human SN12C cells after 48 hrs by sulforhodamine B assay; type: functional
OVCAR-4 = assay: Growth inhibition of human OVCAR4 cells after 48 hrs by sulforhodamine B assay; type: functional; conditions: OVCAR-4, 48 h; outline: as §1
[8] = Growth inhibition of human NCI-ADR-RES cells after 48 hrs by sulforhodamine B assay; type: functional; outline: as §1
[9] = Growth inhibition of human RPMI8226 cells after 48 hrs by sulforhodamine B assay; type: functional; conditions: RPMI-8226, 48 h
MT4 = assay: Antiproliferative activity against human MT4 cells after 96 hrs by MTT assay; type: functional, cell-based; conditions: MT4, 96 h
Outline: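 Exponentially growing MT-4 cells (CD4+ human T-cells carrying integrated HTLV-1 genome), seeded at 1×10^5 cells/mL in RPMI-1640 with 10% FCS and antibiotics. Serial dilutions of compound (DMSO stock 100 mM, diluted in medium), 37 °C, 5% CO₂, 96 h. Viability read by MTT. 50% inhibition versus untreated controls by linear regression. Mean ± SD of three independent determinations.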

SK-MEL-2 = assay: Growth inhibition of human SK-MEL-2 cells after 48 hrs by sulforhodamine B assay; type: functional; conditions: SK-MEL-2, 48 h
OVCAR-5 = assay: Growth inhibition of human OVCAR5 cells after 48 hrs by sulforhodamine B assay; type: functional; conditions: OVCAR-5, 48 h

CC(=O)/C(=C\c1c(-c2ccccc2)[nH]c2ccccc12)S(C)(=O)=O
GI50 (PC-3): 4.5 µM
GI50 (ACHN): 5.8 µM
GI50 (K562): 0.679 µM
GI50 (DU-145): 3.5 µM
GI50 (MCF7): 2.7 µM
GI50 (KM12): 2.1 µM
GI50 (MDA-MB-468): 1.8 µM
GI50 (SF-268): 4.2 µM
GI50 (HL-60(TB)): 2.6 µM
GI50 [1]: 3 µM
GI50 (U-251): 2.9 µM
GI50 (NCI-H460): 2.8 µM
GI50 [2]: 6.4 µM
GI50 [3]: 3.8 µM
GI50 (NCI-H322M): 9.6 µM
GI50 (Malme-3M): 4.8 µM
GI50 (SNB-19): 3.4 µM
GI50 [4]: 3.4 µM
GI50 (CAKI-1): 5.6 µM
GI50 [5]: 2.4 µM
GI50 (UO-31): 5.8 µM
GI50 (SK-MEL-28): 3.3 µM
GI50 (NCI-H23): 4 µM
GI50 (NCI-H522): 3.6 µM
GI50 (M14): 1.6 µM
GI50 (HCT-116): 2.9 µM
GI50 (SK-OV-3): 4.4 µM
GI50 [6]: 3.9 µM
GI50 (SW-620): 2.1 µM
GI50 (MDA-MB-231): 5.5 µM
GI50 (T47D): 2.3 µM
GI50 [7]: 4.4 µM
GI50 (HT-29): 1.6 µM
GI50 (HOP-62): 12.1 µM
GI50 (MDA-MB-435): 0.415 µM
GI50 (SN12C): 6.9 µM
GI50 (OVCAR-4): 3.8 µM
GI50 [8]: 2.1 µM
GI50 [9]: 3 µM
EC50 (MT4): 0.5 µM
GI50 (SK-MEL-2): 8.6 µM
GI50 (OVCAR-5): 16.1 µM
